Calls of active or inactive are those of the source. No cut-off for these calls is given here.
Experiments:
A549 [1] = assay: Antiproliferative activity against human A549 cells assessed as decrease in population doubling at 0.4 uM after 42 days; format: functional, cell-based
Method in brief: (§1)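 A549 cells (1.5×10^5) seeded in RPMI 1640 + 10% FBS with 0.4 or 0.8 μM perylene or medium only. Medium changed every 3 days. Every 6 days, at confluence, cells were trypsinized, counted by hemocytometer and replated at 1.5×10^5. Population doublings n = (log Pn − log P0)/log 2, cumulated against time. Three independent experiments.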

Homo sapiens [2] = organism: Homo sapiens; assay: Binding affinity to human TERT1 5'-AAGGGGAGGGGCTGGGAGGGCCCGGA-3' DNA assessed as induction of intramoleculsr G-quadruplex formation after 10 hrs by PAGE analysis
Method in brief: (§2)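 FAM-labeled G-rich strand (2 µM) and complementary C-rich strand (2 µM) with compound in 10 mM Tris-HCl pH 7.4, 100 mM KCl. Heated to 95 °C for 5 min, slowly cooled to 55 °C, held 10 h, then cooled to 4 °C. Duplex vs G-quadruplex resolved on 16% native PAGE with 50 mM KCl (4 °C, 350 V, 10 h) and fluorescence-imaged.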

A549 [3] = assay: Binding affinity to human TERT promoter DNA sequence in human A549 cells assessed as telomere restriction fragment length at 0.8 uM after 30 days by TeloTAGGG-based chemiluminescence assay (reference value: 3.6 kb); format: cell-based
Method in brief: (§3)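 Genomic DNA from A549 cells kept long-term with 0.4 or 0.8 μM compound (medium changed every 3 days, replated every 6 days). DNA isolated with DNAzol. 2 µg digested with RsaI/HinfI, run on 0.8% agarose, Southern-blotted, hybridized with DIG-labeled telomeric probe, anti-DIG alkaline phosphatase, chemiluminescence. Mean TRF = Σ(ODi)/Σ(ODi/Li).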

A549 [4] = assay: Cytotoxicity against human A549 cells assessed as colony formation at 0.4 uM incubated for 24 days followed by subculturing in compound-free medium measured after 14 days by crystal violet staining method relative to control; format: functional
Method in brief: (§4)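 A549 cells from the long-term culture (0.4 or 0.8 μM, medium changed every 3 days, replated every 6 days) were collected on the stated day. 2×10^3 cells seeded per 10-cm dish, fed every 4-5 days. Colonies stained with crystal violet after 14 days and counted; expressed as % of control. Controls under 25 colonies excluded. Three independent experiments.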

Homo sapiens [5] = organism: Homo sapiens; assay: Binding affinity to human TERT2 5'-GGGGGCTGGGCCGGGGACCCGGGAGGGGTCGGGACGGGGCGGGG-3' DNA assessed as induction of intermolecular G-quadruplex formation at 8 to 32 uM after 10 hrs by PAGE analysis; method in brief: as §2
A549 [6] = assay: Binding affinity to human TERT promoter DNA sequence in human A549 cells assessed as telomere restriction fragment length at 0.4 uM after 6 days by TeloTAGGG-based chemiluminescence assay (reference value: 3.6 kb); format: cell-based; method in brief: as §3
A549 [7] = assay: Cytotoxicity against human A549 cells assessed as colony formation at 0.8 uM incubated for 24 days followed by subculturing in compound-free medium measured after 14 days by crystal violet staining method relative to control; format: functional; method in brief: as §4
A549 [8] = assay: Antiproliferative activity against human A549 cells assessed as decrease in cell viability at 0.4 uM after 42 days; format: functional, cell-based; method in brief: as §1
Homo sapiens [9] = organism: Homo sapiens; assay: Binding affinity to human telomeric 5'-AGATAGTTAGGGTTAGGGTTAGGGTTAGGGTT-3' DNA assessed as induction of intramoleculsr G-quadruplex formation after 10 hrs by PAGE analysis; method in brief: as §2
A549 [10] = assay: Antiproliferative activity against human A549 cells assessed as decrease in population doubling at 0.8 uM after 18 days; format: functional, cell-based; method in brief: as §1
A549 [11] = assay: Binding affinity to human TERT promoter DNA sequence in human A549 cells assessed as telomere restriction fragment length at 0.8 uM after 18 days by TeloTAGGG-based chemiluminescence assay (reference value: 3.6 kb); format: cell-based; method in brief: as §3
A549 [12] = assay: Binding affinity to human TERT promoter DNA sequence in human A549 cells assessed as decrease in TERT mRNA expression after 24 hrs by semi-quantitative PCR analysis; format: cell-based
Method in brief: (§5)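 A549 cells (3.0×10^5) grown 24 h in RPMI 1640 + 10% FBS at 37 °C, 5% CO2, then exposed to compound for 24 h. Total RNA by Trizol, reverse transcribed, hTERT amplified with specific primers. Semi-quantitative and real-time SYBR Green PCR (45 cycles), standard-curve method, normalized to GAPDH. Three independent experiments.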

A549 [13] = assay: Cytotoxicity against human A549 cells assessed as reduction in colony formation incubated for 24 days followed by subculturing in compound-free medium measured after 14 days by crystal violet staining method; format: functional, cell-based; method in brief: as §4
A549 [14] = assay: Binding affinity to human TERT promoter DNA sequence in human A549 cells assessed as inhibition of telomerase-mediated MTS primer extension after 24 hrs by fluorescence-based TRAP assay; format: cell-based
Method in brief: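 A549 cells exposed to compound for 24 h, lysed in CHAPS buffer, protein measured by Bradford. 6 µg lysate protein used as telomerase source in fluorescent TRAP with MTS primer (no G-quadruplex motif), with no phenol-chloroform step. FAM-primer PCR, native PAGE, fluorescence quantified. Mean ± SD of three experiments.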

A549 [15] = assay: Binding affinity to human TERT promoter DNA sequence in human A549 cells assessed as telomere restriction fragment length at 0.4 uM after 24 days by TeloTAGGG-based chemiluminescence assay (reference value: 3.6 kb); format: cell-based; method in brief: as §3
A549 [16] = assay: Antiproliferative activity against human A549 cells assessed as cell division arrest at 0.8 uM measured on day 36; format: functional, cell-based; method in brief: as §1
A549 [17] = assay: Antiproliferative activity against human A549 cells assessed as effect on population doubling at 0.4 uM up to 42 days; format: functional, cell-based; method in brief: as §1
A549 [18] = assay: Cytotoxicity against human A549 cells assessed as colony formation at 0.4 uM incubated for 6 days followed by subculturing in compound-free medium measured after 14 days by crystal violet staining method relative to control; format: functional; method in brief: as §4
A549 [19] = assay: Cytotoxicity against human A549 cells assessed as colony formation at 0.4 uM incubated for 54 days followed by subculturing in compound-free medium measured after 14 days by crystal violet staining method relative to control; format: functional; method in brief: as §4
Homo sapiens [20] = organism: Homo sapiens; assay: Binding affinity to human TERT2 5'-GGGGGCTGGGCCGGGGACCCGGGAGGGGTCGGGACGGGGCGGGG-3' DNA assessed as induction of intramolecular G-quadruplex formation at 4 uM after 10 hrs by PAGE analysis; method in brief: as §2
A549 [21] = assay: Binding affinity to human TERT promoter DNA sequence in human A549 cells assessed as decrease in TERT mRNA expression at 6 uM after 24 hrs by semi-quantitative PCR analysis relative to control; format: cell-based; design: scale not given: the % may be the effect or the level left; method in brief: as §5
[22] = Binding affinity to TSG4 primer DNA (unknown origin) assessed as inhibition of telomerase-mediated extension of primer […] by fluorescence-based TRAP assay
Method in brief: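 Cell-free TRAP. Compound preincubated with TSG4 primer in telomerase buffer (20 mM Tris-HCl pH 7.4, 1.5 mM MgCl2, 63 mM KCl, 1 mM EGTA, 200 µM dNTPs) at 37 °C for 2 h. Crude telomerase (50 ng) from telomerase-transfected HEK293T added, 30 °C for 30 min. Compound removed by phenol-chloroform, products ethanol-precipitated, PCR with FAM-tagged primer, 8% native PAGE, phosphoimaging. IC50 ± SD from three experiments.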

A549 [23] = assay: Binding affinity to human TERT promoter DNA sequence in human A549 cells assessed as telomere restriction fragment length at 0.8 uM after 6 days by TeloTAGGG-based chemiluminescence assay (reference value: 3.6 kb); format: cell-based; method in brief: as §3
A549 [24] = assay: Induction of senescence in human A549 cells assessed as cell enlargement at 0.4 uM incubated for 54 days followed by subculturing on compound-free medium measured after 48 hrs by fluorescence microscopic analysis; format: functional, cell-based
Method in brief: (§6)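 A549 cells from the long-term treatment replated and grown 48 h. Fixed in 2% formaldehyde/0.2% glutaraldehyde for 5 min at RT. Stained overnight with 1 mg/ml X-gal in pH 6 citrate/phosphate buffer with 5 mM ferro/ferricyanide, 150 mM NaCl, 2 mM MgCl2. Enlarged blue cells scored by microscopy.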

A549 [25] = assay: Induction of senescence in human A549 cells assessed as increase in beta-galactosidase activity at 0.4 uM incubated for 54 days followed by subculturing on compound-free medium measured after 48 hrs by fluorescence microscopic analysis; format: functional, cell-based; method in brief: as §6
A549 [26] = assay: Binding affinity to human TERT promoter DNA sequence in human A549 cells assessed as telomere restriction fragment length at 0.4 uM after 54 days by TeloTAGGG-based chemiluminescence assay (reference value: 3.6 kb); format: cell-based; method in brief: as §3
A549 [27] = assay: Cytotoxicity against human A549 cells assessed as colony formation at 0.8 uM incubated for 6 days followed by subculturing in compound-free medium measured after 14 days by crystal violet staining method relative to control; format: functional; method in brief: as §4

CCN(CC)CCN1C(=O)c2ccc3c4cccc5c(N6CCNCC6)ccc(c6ccc(c2c36)C1=O)c54
Activity (A549 [1]): Active | Activity (Homo sapiens [2]): Dose-dependent effect | Activity (A549 [3]): 3.2 kilobase | Activity (A549 [4]): 73% | Activity (Homo sapiens [5]): Active | Activity (A549 [6]): 3.6 kilobase | Activity (A549 [7]): 35% | Activity (A549 [8]): inactive | Activity (Homo sapiens [9]): Dose-dependent effect | Activity (A549 [10]): Active | Activity (A549 [11]): 3.5 kilobase | Activity (A549 [12]): Dose-dependent effect | Activity (A549 [13]): Dose-dependent effect | Activity (A549 [14]): Dose-dependent effect | Activity (A549 [15]): 3.5 kilobase | Activity (A549 [16]): Active | Activity (A549 [17]): inactive | Activity (A549 [18]): 100% | Activity (A549 [19]): 60% | Activity (Homo sapiens [20]): Active | Activity (A549 [21]): 37% | IC50 [22]: 800 nM | inhibition [22]: Dose-dependent effect | Activity (A549 [23]): 3.6 kilobase | Activity (A549 [24]): Active | Activity (A549 [25]): Active | Activity (A549 [26]): 2.9 kilobase | Activity (A549 [27]): 100%

Source: ChEMBL document CHEMBL2331390, “Telomere shortening and cell senescence induced by perylene derivatives in A549 human lung cancer cells” (Bioorg Med Chem, 2013)
